Measurements taken from ChEMBL document CHEMBL5096209, “Structure-Activity Studies of 3,9-Diazaspiro[5.5]undecane-Based γ-Aminobutyric Acid Type A Receptor Antagonists with Immunomodulatory Effect” (J Med Chem, 2021).

What was measured:
[1] = Antagonist activity at recombinant human alpha6beta2delta GABAA receptor expressed in HEK293 Flp-In cells by FMP assay; type: cell-based, Flp-In-293
In short: (§1)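 HEK293 Flp-In cells stably expressing human δ subunit, transiently transfected with human α and β subunits (1:1) to form αβδ receptors. Read-out is the FLIPR membrane potential dye ΔRFU, baseline to peak/plateau, with GABA EC80 as agonist. Four-parameter fit of concentration–inhibition curves gives IC50, from at least three independent experiments.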

[2] = target: T1, GABA-A receptor; alpha-1/beta-2/gamma-2 (Homo sapiens, UniProt P14867+P18507+P47870); assay: Antagonist activity at human alpha1beta2gamma2 GABAA receptor expressed in HEK by FMP assay; type: cell-based
T1 sequence (P14867 whole entry): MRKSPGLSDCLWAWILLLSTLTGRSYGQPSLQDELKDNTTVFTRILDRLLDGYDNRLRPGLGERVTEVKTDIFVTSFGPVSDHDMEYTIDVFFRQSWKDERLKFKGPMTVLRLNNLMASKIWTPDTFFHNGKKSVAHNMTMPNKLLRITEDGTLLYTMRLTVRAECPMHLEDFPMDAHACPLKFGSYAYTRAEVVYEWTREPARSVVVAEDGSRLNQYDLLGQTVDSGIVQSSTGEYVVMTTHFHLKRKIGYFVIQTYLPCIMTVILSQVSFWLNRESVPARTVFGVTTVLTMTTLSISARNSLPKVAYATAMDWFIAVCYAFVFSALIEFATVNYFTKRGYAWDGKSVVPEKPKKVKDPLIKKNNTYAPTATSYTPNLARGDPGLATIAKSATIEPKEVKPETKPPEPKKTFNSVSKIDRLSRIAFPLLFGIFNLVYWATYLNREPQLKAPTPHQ
T1 sequence (P47870 whole entry): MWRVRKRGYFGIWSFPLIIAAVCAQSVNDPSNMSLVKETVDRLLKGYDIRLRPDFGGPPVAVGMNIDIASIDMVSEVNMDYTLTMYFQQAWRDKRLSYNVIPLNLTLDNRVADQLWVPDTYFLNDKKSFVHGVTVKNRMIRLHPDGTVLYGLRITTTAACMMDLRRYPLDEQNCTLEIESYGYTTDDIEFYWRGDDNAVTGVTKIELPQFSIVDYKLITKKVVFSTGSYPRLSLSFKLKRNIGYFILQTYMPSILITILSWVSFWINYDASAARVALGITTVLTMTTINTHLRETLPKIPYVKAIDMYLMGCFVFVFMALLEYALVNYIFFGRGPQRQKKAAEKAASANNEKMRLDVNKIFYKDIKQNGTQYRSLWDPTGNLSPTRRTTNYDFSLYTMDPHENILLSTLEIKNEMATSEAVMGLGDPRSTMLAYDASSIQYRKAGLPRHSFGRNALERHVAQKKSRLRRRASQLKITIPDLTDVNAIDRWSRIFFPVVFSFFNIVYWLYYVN
T1 sequence (P18507 whole entry): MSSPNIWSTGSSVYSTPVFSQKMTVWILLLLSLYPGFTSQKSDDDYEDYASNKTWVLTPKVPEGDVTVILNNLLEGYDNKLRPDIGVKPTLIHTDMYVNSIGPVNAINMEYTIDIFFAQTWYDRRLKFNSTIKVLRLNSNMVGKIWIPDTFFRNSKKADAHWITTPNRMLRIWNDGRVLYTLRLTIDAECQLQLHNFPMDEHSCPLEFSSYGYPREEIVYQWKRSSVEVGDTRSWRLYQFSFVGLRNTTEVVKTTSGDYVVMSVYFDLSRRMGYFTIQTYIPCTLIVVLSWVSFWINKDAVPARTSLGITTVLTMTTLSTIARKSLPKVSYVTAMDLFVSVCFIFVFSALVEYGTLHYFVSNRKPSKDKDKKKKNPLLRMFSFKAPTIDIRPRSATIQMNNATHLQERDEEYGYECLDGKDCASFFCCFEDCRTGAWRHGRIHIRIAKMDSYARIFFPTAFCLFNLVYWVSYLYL
In short: (§2)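 Human αβγ2 receptors in HEK293 cells: α1β2γ2 stably expressed, other αβγ2 subtypes transiently transfected into HEK293 Flp-In background cells (α:β:γ 1:1:2). FLIPR membrane potential assay with ΔRFU baseline to peak/plateau and GABA EC80 as agonist. IC50 from a four-parameter fit, at least three independent experiments.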

[3] = target: T2, Gamma-aminobutyric acid receptor subunit alpha-1/beta-2/delta (Homo sapiens, UniProt O14764+P14867+P47870); assay: Antagonist activity at recombinant human alpha1beta2delta GABAA receptor expressed in HEK293 Flp-In cells by FMP assay; type: cell-based, Flp-In-293; in short: as §1
T2 sequence (P14867 whole entry): T1 sequence (P14867 whole entry)
T2 sequence (P47870 whole entry): T1 sequence (P47870 whole entry)
T2 sequence (O14764 whole entry): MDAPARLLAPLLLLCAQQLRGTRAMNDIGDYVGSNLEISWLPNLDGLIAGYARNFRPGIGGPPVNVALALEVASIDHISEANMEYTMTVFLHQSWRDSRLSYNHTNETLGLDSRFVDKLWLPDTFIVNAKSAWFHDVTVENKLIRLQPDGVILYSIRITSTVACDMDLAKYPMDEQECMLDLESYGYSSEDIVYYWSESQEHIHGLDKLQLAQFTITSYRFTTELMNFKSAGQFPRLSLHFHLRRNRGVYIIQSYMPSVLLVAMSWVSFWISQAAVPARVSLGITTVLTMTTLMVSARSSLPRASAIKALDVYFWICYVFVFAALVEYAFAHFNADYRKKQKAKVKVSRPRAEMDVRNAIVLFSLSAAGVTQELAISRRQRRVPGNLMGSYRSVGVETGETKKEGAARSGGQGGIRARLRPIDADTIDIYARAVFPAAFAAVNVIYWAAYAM

[4] = target: T2, Gamma-aminobutyric acid receptor subunit alpha-1/beta-2/delta; assay: Antagonist activity at human alpha1beta2delta GABAA receptor expressed in HEK293 Flp-In cells by FMP assay; type: cell-based, Flp-In-293; in short: as §1
[5] = target: T1, GABA-A receptor; alpha-1/beta-2/gamma-2; assay: Antagonist activity at human alpha1beta2gamma2 GABAA receptor expressed in HEK293 cells by FMP assay; type: cell-based; in short: as §2
[6] = Antagonist activity at human alpha6beta2delta GABAA receptor expressed in HEK293 Flp-In cells by FMP assay; type: cell-based, Flp-In-293; in short: as §1
[7] = tested on: GABAA receptor α4β2δ (human); assay: Antagonist activity at human alpha4beta2delta GABAA receptor expressed in HEK293 Flp-In cells by FMP assay
[8] = Homo sapiens, Flp-In-293, read-out: pIC50 (converted)

IC50 [1, 8] [µM]	IC50 ([1]; flp-in-293) [µM]	IC50 [2] [µM]	IC50 ([2]; read-out: pIC50 (converted)) [µM]	IC50 [3] [µM]	IC50 ([3]; read-out: pIC50 (converted)) [µM]	IC50 [4] [µM]	IC50 ([4]; read-out: pIC50 (converted)) [µM]	IC50 [5] [µM]	IC50 ([5]; read-out: pIC50 (converted)) [µM]	IC50 [6, 8] [µM]	IC50 ([6]; flp-in-293) [µM]	IC50 [7, 8] [µM]	IC50 ([7]; flp-in-293) [µM]	SMILES
4.17	4.13	4.96	5.01	6.68	6.76	–	–	–	–	–	–	–	–	CC(=O)Nc1cccc(C(=O)N2CCC3(CCNCC3)CC2)c1
0.331	0.33	0.79	0.794	–	0.245	–	–	–	–	–	–	–	–	O=C(Nc1cccc(C(=O)N2CCC3(CCNCC3)CC2)c1)c1cccs1
–	–	–	–	–	–	13.2	13.2	10	10	8.71	8.87	2.14	2.15	Cc1ccc(C(=O)N2CCC3(CCNCC3)CC2)cc1
–	–	–	–	–	–	4.95	4.9	2.18	2.19	1.91	1.95	0.251	0.25	Cc1cccc(C(=O)N2CCC3(CCNCC3)CC2)c1
